Experiments:
[1] = biological target: T1, Phospholipase A2 (Apis mellifera, UniProt P00630); experiment: Inhibition of bee venom phospholipase A2
T1 sequence (P00630 whole entry): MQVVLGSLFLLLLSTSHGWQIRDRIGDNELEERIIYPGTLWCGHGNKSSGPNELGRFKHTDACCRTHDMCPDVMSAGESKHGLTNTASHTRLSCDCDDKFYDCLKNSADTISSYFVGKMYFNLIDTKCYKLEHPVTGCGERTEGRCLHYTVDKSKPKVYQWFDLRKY

[2] = test system: THP-1; experiment: Cytotoxicity against human THP1 cells assessed as cell viability after 48 hrs by MTT assay; type: functional, cell-based; conditions: THP-1, 48 h
In short: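 THP-1 cells cultured in RPMI-1640 containing 2-mercaptoethanol and 10% FBS, humidified 5% CO2, 37 °C. They were seeded at 1 × 10^4 cells per well in 96-well plates and incubated with graded compound concentrations for 48 h. MTT was added for the final 1 h, and formazan was dissolved in DMSO for absorbance reading. IC50 is mean ± SD of three independent experiments.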

[3] = test system: MCF7; experiment: Cytotoxicity against human MCF7 cells assessed as cell viability after 48 hrs by MTT assay; type: functional, cell-based; conditions: MCF7, 48 h
In short: (§1)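 DU145 and MCF-7 cells grown in MEM with non-essential amino acids, 1 mM sodium pyruvate, […] bovine insulin and 10% FBS at 37 °C, 5% CO2. Cells were seeded at 1 × 10^4 per well in 96-well plates and treated at varied concentrations for 48 h. MTT reduction was measured over 1 h, with DMSO-solubilized formazan read by absorbance. IC50 is mean ± SD, n = 3 independent experiments.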

[4] = test system: HeLa; experiment: Cytotoxicity against human HeLa cells assessed as cell viability after 48 hrs by MTT assay; type: functional, cell-based
In short: (§2)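 A549 and HeLa cells grown in DMEM with non-essential amino acids and 10% FBS at 37 °C, 5% CO2. Subconfluent cells were trypsinized, plated at 1 × 10^4 cells per well in 96-well plates, and exposed to a range of concentrations for 48 h. MTT was added for 1 h, and formazan was dissolved in DMSO and read by absorbance. IC50 is mean ± SD of three independent experiments.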

[5] = test system: A549; experiment: Cytotoxicity against human A549 cells assessed as cell viability after 48 hrs by MTT assay; type: functional, cell-based; conditions: A549, 48 h; in short: as §2
[6] = test system: DU-145; experiment: Cytotoxicity against human DU145 cells assessed as cell viability after 48 hrs by MTT assay; type: functional, cell-based; conditions: DU-145, 48 h; in short: as §1

Row | Compound | IC50 [1] [µM] | IC50 [2] [µM] | IC50 [3] [µM] | IC50 [4] [µM] | IC50 [5] [µM] | IC50 [6] [µM]
1 | C=C/C(C)=C\CC/C(C)=C/c1cc(C(=O)O)co1 | 500 | 56.6 | 61.9 | 81 | 89.3 | 60.1
2 | C=C/C(C)=C/CC/C(C)=C/c1cc(C(=O)O)co1 |  | 39.8 | 74.5 | 80.4 | 89.7 | 38.9
3 | C=C/C(C)=C\CC/C(C)=C/c1cc(C(=O)OC)co1 |  | 51.4 | 75.4 | 59.4 | 89.6 | 59.3
4 | C=C/C(C)=C/CC/C(C)=C/c1cc(C(=O)OC)co1 |  | 25.8 | 28.9 | 35.5 | 28.6 | 25.1
5 | C=C/C(C)=C\CC/C(C)=C/c1cc(C(=O)N2CCN(C)CC2)co1 |  | 20.8 | 27.9 | 30.5 | 23.6 | 24.1
6 | C=C/C(C)=C\CC/C(C)=C/c1cc(C(=O)N2CCN(CC)CC2)co1 |  | 26.5 | 30.3 | 35.9 | 27.9 | 20.4
7 | C=C/C(C)=C\CC/C(C)=C/c1cc(C(=O)N2CCN(c3ccccc3)CC2)co1 |  | 28.6 | 39.8 | 32.1 | 28.3 | 30.3
8 | C=C/C(C)=C\CC/C(C)=C/c1cc(C(=O)N2CCN(Cc3ccccc3)CC2)co1 |  | 50.9 | 53.7 | 59.4 | 50.7 | 45.3
9 | C=C/C(C)=C\CC/C(C)=C/c1cc(C(=O)N2CCN(Cc3ccc4c(c3)OCO4)CC2)co1 |  | 15.9 | 50.8 | 44.2 | 45.5 | 17.9
10 | C=C/C(C)=C\CC/C(C)=C/c1cc(C(=O)N2CCN(C(c3ccccc3)c3ccccc3)CC2)co1 |  | 17.8 | 26.7 | 28.5 | 24.6 | 16.8
11 | C=C/C(C)=C\CC/C(C)=C/c1cc(C(=O)Nc2ccc(C)cc2)co1 |  | 60.4 | 65.3 | 59.5 | 63.2 | 56.5
12 | C=C/C(C)=C\CC/C(C)=C/c1cc(C(=O)NCCCNC(=O)c2coc(/C=C(\C)CC/C=C(/C)C=C)c2)co1 |  | 59 | 57.7 | 73.4 | 69.7 | 41.3

Reference: ChEMBL document CHEMBL3085651, “Anti-cancer evaluation of carboxamides of furano-sesquiterpene carboxylic acids from the soft coral Sinularia kavarattiensis” (Bioorg Med Chem Lett, 2013)
